Assay results reported in ChEMBL document CHEMBL1151750, “The fourth molybdenum containing enzyme mARC: cloning and involvement in the activation of N-hydroxylated prodrugs” (J Med Chem, 2008).

Legend:
Assay type in all cases: microsomes
Details in all cases: Microsome
[1] = biological target: T1, Mitochondrial amidoxime-reducing component 1 (Homo sapiens) (UniProt Q5VT66); assay: (§1) Specific activity at molybdenum cofactor/metal-free precursor molybopterin bound human recombinant mARC1 expressed in Escherichia coli TP1000 assessed as reduction to debrisoquine in complete reconstituted system containing microsomal cyt b5, NADH and microsomal NADH cyt b5 reductase per mg of protein at 0.5 mM by HPLC analysis
T1 sequence (whole entry): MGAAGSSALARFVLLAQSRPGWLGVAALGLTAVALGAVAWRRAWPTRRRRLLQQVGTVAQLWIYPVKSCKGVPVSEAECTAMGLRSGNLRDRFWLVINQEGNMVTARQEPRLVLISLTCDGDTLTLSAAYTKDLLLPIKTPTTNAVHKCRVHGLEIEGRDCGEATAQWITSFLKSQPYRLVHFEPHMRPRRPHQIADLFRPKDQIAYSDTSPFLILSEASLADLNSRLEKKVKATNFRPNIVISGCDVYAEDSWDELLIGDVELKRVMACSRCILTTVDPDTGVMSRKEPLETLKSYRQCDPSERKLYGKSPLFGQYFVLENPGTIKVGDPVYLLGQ
Summary of the method: (§2)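 His6-tagged human mARC1 expressed in E. coli TP1000 (22 °C, IPTG induction, 1 mM sodium molybdate added) and Ni-NTA purified. Assay mix: 100 µg mARC1, 0.05 U pig liver microsomal NADH cyt b5 reductase, 200 pmol microsomal cyt b5, 0.5 mM N-hydroxylated substrate, 1 mM NADH, 100 mM potassium phosphate pH 6.0. Omitted components as stated per line. Aerobic, 37 °C, 3 min preincubation, NADH start, 15 or 20 min, methanol stop. Product quantified by HPLC; mean ± SD, n=4.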

[2] = biological target: T1, Mitochondrial amidoxime-reducing component 1 (Homo sapiens); assay: as §1, with “melagatran” for “debrisoquine”; summary of the method: as §2
[3] = biological target: T1, Mitochondrial amidoxime-reducing component 1 (Homo sapiens); assay: as §1, with “guanabenz” for “debrisoquine”; summary of the method: as §2
[4] = biological target: T1, Mitochondrial amidoxime-reducing component 1 (Homo sapiens); assay: as §1, with “pentamidine” for “debrisoquine”; summary of the method: as §2
[5] = biological target: T1, Mitochondrial amidoxime-reducing component 1 (Homo sapiens); assay: as §1, with “diminazene” for “debrisoquine”; summary of the method: as §2
[6] = biological target: T1, Mitochondrial amidoxime-reducing component 1 (Homo sapiens); assay: as §1, with “diminazene monoamidoxime” for “debrisoquine”; summary of the method: as §2
[7] = biological target: T1, Mitochondrial amidoxime-reducing component 1 (Homo sapiens); assay: as §1, with “pentamidine monoamidoxime” for “debrisoquine”; summary of the method: as §2
[8] = biological target: T1, Mitochondrial amidoxime-reducing component 1 (Homo sapiens); assay: as §1, with “to benzamidine” for “to debrisoquine”, “in” for “in complete”, “cyt b5 and” for “cyt b5,”, “NADH without” for “NADH and”, “NADH cytochrome” for “NADH cyt”; summary of the method: as §2
[9] = biological target: T1, Mitochondrial amidoxime-reducing component 1 (Homo sapiens); assay: as §1, with “benzamidine” for “debrisoquine”, “in” for “in complete”, “containing” for “containing microsomal cyt b5,”, “reductase without microsomal cytochrome b5” for “reductase”; summary of the method: as §2
[10] = biological target: T1, Mitochondrial amidoxime-reducing component 1 (Homo sapiens); assay: as §1, with “benzamidine” for “debrisoquine”; summary of the method: as §2

Question: Which Activity [1] does the source give for N/C(=N\O)N1CCc2ccccc2C1 here?
Answer: 15.9 nmol/min

Question: N/C(=N\O)c1ccc(CNC(=O)[C@@H]2CCN2C(=O)[C@H](NCC(=O)O)C2CCCCC2)cc1 was tested. Which Activity [2] did it give?
Answer: 0.48 nmol/min

Question: How did the Activity [3] turn out when N=C(NO)N/N=C/c1c(Cl)cccc1Cl was run?
Answer: 20.4 nmol/min

Question: Which Activity [4] does the source give for N=C(N)c1ccc(OCCCCCOc2ccc(/C(N)=N\O)cc2)cc1 here?
Answer: 6.59 nmol/min

Question: With N/C(=N\O)c1ccc(/N=N/Nc2ccc(/C(N)=N/O)cc2)cc1 as the molecule, how does the Activity [5] read?
Answer: 0.05 nmol/min

Question: What about the Activity [6] of the same molecule?
Answer: 4.31 nmol/min

Question: Which Activity [7] does the source give for N/C(=N\O)c1ccc(OCCCCCOc2ccc(/C(N)=N/O)cc2)cc1 here?
Answer: 0.56 nmol/min

Question: And the Activity [4]?
Answer: 0.49 nmol/min

Question: Which Activity [8] does the source give for N/C(=N\O)c1ccccc1 here?
Answer: 0.2 nmol/min

Question: And the Activity [9]?
Answer: 0.23 nmol/min

Question: And the Activity [10]?
Answer: 1.3 nmol/min
